Drawing on ChEMBL document CHEMBL2396643, “Discovery of a small molecular compound simultaneously targeting RXR and HADC: design, synthesis, molecular docking and bioassay” (Bioorg Med Chem Lett, 2013), this text covers IC50, inhibition and EC50 for 3 compounds.

For experiment [1], the system named is DU-145. Briefly: Cytotoxicity against human DU145 cells assessed as growth inhibition after 72 hrs by MTT assay. The format is functional, cell-based. Particulars: DU-145, 72 h. In short, it runs like this: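 Seeded at 3000 cells/well and incubated with diluted compounds, with bexarotene and SAHA as positive controls, for 72 h. Final DMSO 0.1%. Remaining cells quantified with MTT dye per manufacturer instructions.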
Background: Tetrazolium assays rely on reduction of a dye to a coloured formazan, in cell work by metabolically active cells.

Experiment [2] concerns KB. Description: Cytotoxicity against human KB cells assessed as growth inhibition after 72 hrs by MTT assay. In kind it is functional, cell-based. In short, it runs like this: (§1)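 Cells seeded at 3000 per well and exposed to diluted compounds, with bexarotene and SAHA as positive controls, for 48 h (drug-resistant cells) or 72 h (parental cells). Final DMSO 0.1%. Cell number determined by MTT dye per manufacturer instructions.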

Experiment [3] is described as follows: Cytotoxicity against human GBC-SD cells assessed as growth inhibition after 72 hrs by MTT assay. In kind it is functional, cell-based.
The test system of experiment [4] is KB. Description: Cytotoxicity against bexarotene-resistant human KB cells assessed as growth inhibition after 48 hrs by MTT assay. In kind it is functional, cell-based. In short, it runs like this:
as §1

Experiment [5] in a line: Cytotoxicity against human Hep3B cells assessed as growth inhibition after 72 hrs by MTT assay. In kind it is functional, cell-based, Hep 3B2.
The target in experiment [6] is T1, Histone deacetylase (Homo sapiens) (UniProt Q13547+O15379+Q9UBN7+Q92769+Q9UQL6+Q8WUI4+Q9BY41+Q96DB2+P56524+Q9UKV0+Q969S8). Briefly: Inhibition of HDAC in human HL60 cells assessed as increase in p21 WAF1/CIP1 level after 48 hrs by Western blot analysis. The format is cell-based. Particulars: HL-60. In short, it runs like this:
(§2)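 About 1 × 10⁷ HL60 cells exposed to compound or SAHA for 48 h. Nuclear protein extracted, equal protein amounts resolved on 10–15% SDS–PAGE and blotted to PVDF. Probed for acetylated H3 and p21WAF1/CIP1, with histone H3 and β-actin as loading controls. ECL detection on X-ray film, densitometry relative to control.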

For experiment [7], the target named is T1, Histone deacetylase (Homo sapiens). Description: Inhibition of HDAC in human HL60 cells assessed as increase in acetylated H3 level after 48 hrs by Western blot analysis. In kind it is cell-based. Particulars: HL-60. In short, it runs like this: as §2
For orientation: Immunoblotting shows a protein as a band on a membrane.

Experiment [8] relates to A549. Briefly: Cytotoxicity against human A549 cells assessed as growth inhibition after 72 hrs by MTT assay. In kind it is functional, cell-based. Particulars: A549, 72 h.
The test system of experiment [9] is HGC-27. Description: Cytotoxicity against human HGC27 cells assessed as growth inhibition after 72 hrs by MTT assay. The format is functional, cell-based. The following applies: HGC-27, 72 h.
Experiment [10] concerns the target Histone deacetylase. Description: Inhibition of HDAC isolated from human HeLa cell nuclear extract after 30 mins by fluorescence assay. The format is protein assay.
Experiment [11] concerns the target T1, Histone deacetylase (Homo sapiens). Description: Inhibition of HDAC in human HL60 cells using Boc-Lys(Ac)-pNA as substrate incubated for 24 hrs prior to substrate addition measured after 90 mins by fluorescence assay. The format is cell-based. Particulars: HL-60. A digest of the protocol:
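HL60 cells exposed to a range of compound concentrations or SAHA for 24 h, then lysed and protein measured by BCA. Lysates incubated with Boc-Lys(Ac)-pNA (10 mM) in HDAC assay buffer for 90 min at 37 °C. Lysine Developer added and incubated 30 min at 37 °C before plate-reader readout. Mean ± SD of three determinations.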

Experiment [12] deals with A549/SAHA. Briefly: cells. The following applies: Homo sapiens, 48 h.
The target in experiment [13] is T2, Retinoic acid receptor RXR-alpha (Homo sapiens, UniProt P19793).
T2 sequence (P19793 whole entry): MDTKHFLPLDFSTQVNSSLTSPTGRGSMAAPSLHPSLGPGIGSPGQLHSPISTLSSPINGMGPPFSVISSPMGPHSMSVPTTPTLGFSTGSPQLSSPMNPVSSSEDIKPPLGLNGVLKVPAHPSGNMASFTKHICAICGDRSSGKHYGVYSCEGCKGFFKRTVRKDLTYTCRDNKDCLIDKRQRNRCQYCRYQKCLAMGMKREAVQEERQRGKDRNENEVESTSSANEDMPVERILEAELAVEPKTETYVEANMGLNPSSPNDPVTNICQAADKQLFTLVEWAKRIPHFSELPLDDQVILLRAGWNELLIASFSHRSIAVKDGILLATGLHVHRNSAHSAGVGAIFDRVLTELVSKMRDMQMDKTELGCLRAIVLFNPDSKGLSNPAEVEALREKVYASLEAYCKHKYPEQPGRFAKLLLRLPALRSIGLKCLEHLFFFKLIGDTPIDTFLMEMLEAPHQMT
Description: Transactivation of human RXRalpha transfected in human 293 cells after 48 hrs by dual-luciferase reporter gene assay. In kind it is cell-based, HEK293.

pEC50, pIC50: −log10 of the molar value.

On to `O=C(CCCCCCC(=O)Nc1ccccc1)NO` [VORINOSTAT], for which the pIC50 in [1] was 4.57.
Turning to `C=C(c1ccc(C(=O)NO)cc1)c1cc2c(cc1C)C(C)(C)CCC2(C)C`, the pIC50 in [2] was 5.21; in experiment [3], 4.62; in experiment [4] it was 4.77; in experiment [5], 4.76; in experiment [1] it was 4.85; in experiment [8] it was 5.03. Further, the pIC50 is 5.07 in experiment [9] and 5.42 in experiment [12]. Besides, the inhibition result in experiment [6], in [7] and in [11] was “Dose-dependent effect” in each case. The IC50 in experiment [10] was determined as 6.7 µM. This compound also showed a pEC50 in experiment [13] of 7.71.
For the compound `C=C(c1ccc(C(=O)O)cc1)c1cc2c(cc1C)C(C)(C)CCC2(C)C` [BEXAROTENE], the pIC50 in experiment [2] is 5.06; in experiment [3], 4.13; in experiment [4], 4.33; in [5], 3.72; in [1] it was 4.21; in experiment [9] it was 4.49.

What is called pIC50 is the negative decadic logarithm of the IC50, by convention in mol/L. The IC50 is the concentration that gives 50% inhibition. The low end stands for inhibition by little substance, the high end for a need for much substance. Broadly, the pEC50 is the negative decadic logarithm of the EC50, by convention in mol/L. A lower pEC50 goes with a high EC50.
